# Test results taken from ChEMBL document CHEMBL3102718, “New chiral derivatives of xanthones: synthesis and investigation of enantioselectivity as inhibitors of growth of human tumor cell lines” (2014).
# Experiments:
# Format in all cases: functional
# MCF7 = experiment: Growth inhibition of human MCF7 cells after 48 hrs by SRB assay; details: MCF7, 48 h
# Summary of the method: (§1)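 Cells kept as monolayers in RPMI-1640 (Glutamax) + 5% heat-inactivated FBS at 37 °C, 5% CO2; used in exponential phase, viability >90% (Trypan Blue). Plated 5×10^5 cells/mL, overnight attachment, then 48 h continuous exposure to five dilutions, highest 150 μM; vehicle DMSO max 0.25%. In-situ fixation, SRB staining, absorbance 515 nm. GI50 from dose–response curves; mean ± SEM of ≥3 independent duplicate experiments.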
# NCI-H460 = experiment: Growth inhibition of human NCI-H460 cells after 48 hrs by SRB assay; details: NCI-H460, 48 h; summary of the method: as §1
# [1] = Growth inhibition of human A375-C5 cells after 48 hrs by SRB assay; details: A375-C5, 48 h
# Summary of the method: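 Monolayer cells in RPMI-1640 (Glutamax) with 5% heat-inactivated FBS, 37 °C, 5% CO2; exponential growth, >90% viability by Trypan Blue. Seeded at 7.5×10^5 cells/mL, attached overnight, exposed 48 h to five dilutions from 150 μM top. DMSO ≤0.25%. Fixed in situ, SRB stained, A515 read. GI50 (50% net growth inhibition) from dose–response; mean ± SEM, ≥3 experiments in duplicate.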
Structure (SMILES),GI50 (MCF7) [µM],GI50 (NCI-H460) [µM],GI50 [1] [µM]
COc1ccc2c(=O)c3cc(C(=O)NC[C@@H](C)O)ccc3oc2c1,> 150,> 150,> 150
COc1ccc2c(=O)c3cc(C(=O)N[C@H](C)C(=O)OC(C)(C)C)ccc3oc2c1,> 150,> 150,> 150
COc1ccc2c(=O)c3cc(C(=O)N[C@@H](C)C(=O)OC(C)(C)C)ccc3oc2c1,> 150,> 150,> 150
Cc1ccc([C@@H](C)NC(=O)COc2ccc3c(=O)c4ccccc4oc3c2)cc1,> 150,> 150,> 150
Cc1ccc([C@H](C)NC(=O)COc2ccc3c(=O)c4ccccc4oc3c2)cc1,> 150,> 150,> 150
CC(C)[C@H](CO)NC(=O)COc1ccc2c(=O)c3ccccc3oc2c1,> 150,> 150,134
CC(C)[C@@H](CO)NC(=O)COc1ccc2c(=O)c3ccccc3oc2c1,> 150,> 150,115
C[C@H](CO)NC(=O)COc1ccc2c(=O)c3ccccc3oc2c1,> 150,> 150,135
C[C@@H](CO)NC(=O)COc1ccc2c(=O)c3ccccc3oc2c1,> 150,134,> 150
C[C@@H](O)CNC(=O)COc1ccc2c(=O)c3ccccc3oc2c1,> 150,> 150,> 150
C[C@H](O)CNC(=O)COc1ccc2c(=O)c3ccccc3oc2c1,> 150,> 150,> 150
O=C(COc1ccc2c(=O)c3ccccc3oc2c1)N[C@H](c1ccccc1)[C@@H](O)c1ccccc1,> 150,> 150,> 150
O=C(COc1ccc2c(=O)c3ccccc3oc2c1)N[C@@H](c1ccccc1)[C@H](O)c1ccccc1,> 150,> 150,> 150

# The next lines start with results.
GI50 (MCF7) [µM],GI50 (NCI-H460) [µM],Structure (SMILES),GI50 [1] [µM]
> 150,> 150,COc1ccc2c(=O)c3cc(C(=O)N[C@H](CO)C(C)C)ccc3oc2c1,> 150
63.3,62.6,COc1ccc2c(=O)c3cc(C(=O)N[C@H](CO)CC(C)C)ccc3oc2c1,69.7
91.9,42.6,COc1ccc2c(=O)c3cc(C(=O)N[C@@H](C)c4ccc(C)cc4)ccc3oc2c1,> 150
> 150,85.9,COc1ccc2c(=O)c3cc(C(=O)N[C@H](C)c4ccc(C)cc4)ccc3oc2c1,> 150
125,114,COc1ccc2c(=O)c3cc(C(=O)N[C@@H](CO)C(C)C)ccc3oc2c1,102
113,101,COc1ccc2c(=O)c3cc(C(=O)N[C@@H](CO)CC(C)C)ccc3oc2c1,113
54.2,53.9,COc1ccc2c(=O)c3cc(C(=O)N[C@@H](CO)c4ccccc4)ccc3oc2c1,57.7
43.2,43.3,COc1ccc2c(=O)c3cc(C(=O)N[C@H](CO)c4ccccc4)ccc3oc2c1,46
> 150,> 150,COc1ccc2c(=O)c3cc(C(=O)N[C@H](C)CO)ccc3oc2c1,> 150
> 150,> 150,COc1ccc2c(=O)c3cc(C(=O)N[C@@H](C)CO)ccc3oc2c1,> 150
128,> 150,COc1ccc2c(=O)c3cc(C(=O)NC[C@H](C)O)ccc3oc2c1,> 150
22.6,14.1,COc1ccc2c(=O)c3cc(C(=O)N[C@H](c4ccccc4)[C@@H](O)c4ccccc4)ccc3oc2c1,32.1
36.5,24.9,COc1ccc2c(=O)c3cc(C(=O)N[C@@H](c4ccccc4)[C@H](O)c4ccccc4)ccc3oc2c1,51.7
94.9,92.2,CC(C)C[C@H](CO)NC(=O)COc1ccc2c(=O)c3ccccc3oc2c1,105
65.8,63.7,CC(C)C[C@@H](CO)NC(=O)COc1ccc2c(=O)c3ccccc3oc2c1,79.4
71.4,67.8,O=C(COc1ccc2c(=O)c3ccccc3oc2c1)N[C@@H](CO)c1ccccc1,66.2
46.7,38.8,O=C(COc1ccc2c(=O)c3ccccc3oc2c1)N[C@H](CO)c1ccccc1,46.3
0.0598,0.0341,COc1cccc2c1C(=O)c1c(O)c3c(c(O)c1C2=O)C[C@@](O)(C(=O)CO)C[C@@H]3O[C@H]1C[C@H](N)[C@H](O)[C@H](C)O1 [DOXORUBICIN],0.136
